Holding throughout (type): ADME
The target in one data set is Cytochrome P450 3A7 (Homo sapiens, UniProt P24462). Briefly: Drug level of the compound assessed as recombinant CYP3A7 (unknown origin)-mediated metabolite formation treated with budesonide by MS/MS analysis. Particulars: recombinant enzyme. The procedure, abridged: (§1)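 Metabolite profiling used 50 pmol recombinant P450 (with reductase and cytochrome b5) and 100 μM substrate in 30 mM potassium phosphate (pH 7.4). Reactions were started with 1.3 mM NADPH at 37°C, with no-NADPH negative controls. They were stopped with cold acetonitrile, deproteinized by centrifugation, and metabolites were extracted on C-18 cartridges for MS analysis.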
Chain of Cytochrome P450 3A7 (P24462 whole entry): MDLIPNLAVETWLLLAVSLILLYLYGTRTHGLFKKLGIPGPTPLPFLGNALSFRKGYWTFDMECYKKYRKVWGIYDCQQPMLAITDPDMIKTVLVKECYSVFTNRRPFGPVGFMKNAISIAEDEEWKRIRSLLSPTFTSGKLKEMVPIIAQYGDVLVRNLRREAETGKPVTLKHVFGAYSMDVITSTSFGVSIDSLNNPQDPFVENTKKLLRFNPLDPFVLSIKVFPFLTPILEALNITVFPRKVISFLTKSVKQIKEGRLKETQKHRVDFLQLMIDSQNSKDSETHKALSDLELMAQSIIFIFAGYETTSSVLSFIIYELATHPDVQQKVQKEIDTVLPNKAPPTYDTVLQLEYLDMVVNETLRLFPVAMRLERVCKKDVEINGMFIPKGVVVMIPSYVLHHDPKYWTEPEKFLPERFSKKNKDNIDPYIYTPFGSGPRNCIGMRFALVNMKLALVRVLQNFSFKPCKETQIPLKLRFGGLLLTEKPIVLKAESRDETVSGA

The target in data set [1] is T1, Cytochrome P450 3A4 (Homo sapiens, UniProt P08684). The experiment in a line: Drug level of the compound assessed as recombinant CYP3A4 (unknown origin)-mediated metabolite formation treated with budesonide by MS/MS analysis. The conditions noted are these: recombinant enzyme. The essentials:
as §1

For the next data set, the target named is Cytochrome P450 3A5 (Homo sapiens, UniProt P20815). Briefly: Drug level of the compound assessed as recombinant CYP3A5 (unknown origin)-mediated metabolite formation treated with budesonide by MS/MS analysis. Particulars: recombinant enzyme. The procedure, abridged: as §1
Chain of Cytochrome P450 3A5 (P20815 whole entry): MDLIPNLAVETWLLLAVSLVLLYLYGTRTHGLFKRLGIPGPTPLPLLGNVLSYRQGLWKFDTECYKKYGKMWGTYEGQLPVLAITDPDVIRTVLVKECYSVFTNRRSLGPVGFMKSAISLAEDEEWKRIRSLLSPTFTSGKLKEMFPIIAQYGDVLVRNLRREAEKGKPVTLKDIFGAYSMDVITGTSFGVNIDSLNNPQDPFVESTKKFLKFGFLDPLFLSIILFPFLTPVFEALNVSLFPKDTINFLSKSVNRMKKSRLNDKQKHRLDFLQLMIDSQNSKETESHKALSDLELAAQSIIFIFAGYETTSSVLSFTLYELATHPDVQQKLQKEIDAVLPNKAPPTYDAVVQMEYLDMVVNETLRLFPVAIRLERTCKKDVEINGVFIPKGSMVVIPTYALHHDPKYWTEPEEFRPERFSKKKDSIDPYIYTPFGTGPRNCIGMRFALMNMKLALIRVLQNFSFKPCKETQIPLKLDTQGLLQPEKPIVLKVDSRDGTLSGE
Data set [2] concerns the target T1, Cytochrome P450 3A4. The experiment in a line: Drug metabolism assessed as recombinant CYP3A4 (unknown origin)-mediated 6beta-hydroxy, 21-carboxy triamcinolone acetonide metabolite retention time by MS/MS analysis. Particulars: recombinant enzyme. The procedure, abridged: as §1
The target of data set [3] is T1, Cytochrome P450 3A4. The experiment in a line: Drug level of the compound assessed as recombinant CYP3A4 (unknown origin)-mediated metabolite formation treated with triamcinolone acetonide by MS/MS analysis. Particulars: recombinant enzyme. The essentials:
as §1

Data set [4] deals with T1, Cytochrome P450 3A4. The experiment in a line: Drug metabolism assessed as recombinant CYP3A4 (unknown origin)-mediated 21-carboxy triamcinolone acetonide metabolite retention time by MS/MS analysis. The conditions noted are these: recombinant enzyme. The essentials:
as §1

For data set [5], the target named is T1, Cytochrome P450 3A4. The experiment in a line: Drug metabolism assessed as recombinant CYP3A4 (unknown origin)-mediated 21-nortriamcincolone acetonide metabolite retention time by MS/MS analysis. The conditions noted are these: recombinant enzyme. The essentials: as §1
The target in data set [6] is T1, Cytochrome P450 3A4. The experiment in a line: Drug metabolism assessed as recombinant CYP3A4 (unknown origin)-mediated 21-carboxy flunisolide metabolite retention time by MS/MS analysis. Particulars: recombinant enzyme. The procedure, abridged:
as §1

For data set [7], the target named is T1, Cytochrome P450 3A4. The experiment in a line: Drug level of the compound assessed as recombinant CYP3A4 (unknown origin)-mediated metabolite formation treated with flunisolide by MS/MS analysis. Particulars: recombinant enzyme. The procedure, abridged: as §1
Data set [8] concerns the target T1, Cytochrome P450 3A4. Briefly: Drug metabolism assessed as recombinant CYP3A4 (unknown origin)-mediated delta6-flunisolide metabolite retention time by MS/MS analysis. The conditions noted are these: recombinant enzyme. The essentials:
as §1

The target in the next data set is CYP3A7 (Homo sapiens, UniProt P24462). The experiment in a line: Activity at recombinant CYP3A7 (unknown origin) assessed as half life at 1 uM by LC-MS analysis. The essentials: (§2)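 Recombinant P450 co-expressing P450 reductase and cytochrome b5, 10 pmol, with 1 μM substrate in 30 mM potassium phosphate (pH 7.4). Started with 1.3 mM NADPH at 37°C; no-NADPH negative controls. Samples at 0–20 min were quenched in cold acetonitrile with prednisolone internal standard and run by LC/MS, in triplicate. Parent/IS ratio vs time fitted to one-phase exponential decay; t1/2 = 0.69/kobs.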
Chain of CYP3A7 (P24462 whole entry): as the sequence (P24462 whole entry) above

The target in the next data set is CYP3A4 (Homo sapiens, UniProt P08684). Briefly: Activity at recombinant CYP3A4 (unknown origin) assessed as half life at 1 uM by LC-MS analysis. The essentials:
as §2

Another data set has as its target CYP3A5 (Homo sapiens, UniProt P20815). Briefly: Activity at recombinant CYP3A5 (unknown origin) assessed as half life at 1 uM by LC-MS analysis. The procedure, abridged:
as §2

For data set [9], the target named is T1, Cytochrome P450 3A4. Briefly: Drug metabolism assessed as recombinant CYP3A4 (unknown origin)-mediated 6beta-hydroxy triamcinolone acetonide metabolite retention time by MS/MS analysis. The conditions noted are these: recombinant enzyme. The procedure, abridged: as §1
Data set [10] concerns the target T1, Cytochrome P450 3A4. Briefly: Drug metabolism assessed as recombinant CYP3A4 (unknown origin)-mediated delta6-triamcinolone acetonide metabolite retention time by MS/MS analysis. The conditions noted are these: recombinant enzyme. The essentials:
as §1

For data set [11], the target named is T1, Cytochrome P450 3A4. Briefly: Drug metabolism assessed as recombinant CYP3A4 (unknown origin)-mediated keto-flunisolide metabolite retention time by MS/MS analysis. Particulars: recombinant enzyme. The procedure, abridged:
as §1

Data set [12] concerns the target T1, Cytochrome P450 3A4. The experiment in a line: Drug metabolism assessed as recombinant CYP3A4 (unknown origin)-mediated 6beta-hydroxy budesonide metabolite formation by MS/MS analysis. The conditions noted are these: recombinant enzyme. The procedure, abridged: as §1
Data set [13] concerns the target T1, Cytochrome P450 3A4. Briefly: Drug metabolism assessed as recombinant CYP3A4 (unknown origin)-mediated 23-hydroxy budesonide metabolite formation by MS/MS analysis. Particulars: recombinant enzyme. The procedure, abridged:
as §1

Data set [14] has as its target T1, Cytochrome P450 3A4. The experiment in a line: Drug metabolism assessed as recombinant CYP3A4 (unknown origin)-mediated 16alpha-hydroxy prednisolone metabolite formation by MS/MS analysis. The conditions noted are these: recombinant enzyme.
Data set [15] deals with T1, Cytochrome P450 3A4. The experiment in a line: Drug metabolism assessed as recombinant CYP3A4 (unknown origin)-mediated delta6-budesonide metabolite formation by MS/MS analysis. The conditions noted are these: recombinant enzyme. The essentials:
as §1

The target in data set [16] is T1, Cytochrome P450 3A4. Briefly: Drug metabolism assessed as recombinant CYP3A4 (unknown origin)-mediated 16alpha-hydroxy prednisolone metabolite formation by MS/MS analysis in presence of esterase inhibitor. The conditions noted are these: recombinant enzyme.
The target of data set [17] is T1, Cytochrome P450 3A4. Briefly: Drug metabolism assessed as recombinant CYP3A4 (unknown origin)-mediated 17beta-carboxy fluticasone propionate metabolite retention time by MS/MS analysis. The conditions noted are these: recombinant enzyme. The procedure, abridged:
as §1

In data set [18] the target is T1, Cytochrome P450 3A4. The experiment in a line: Drug level of the compound assessed as recombinant CYP3A4 (unknown origin)-mediated metabolite formation treated with fluticasone propionate by MS/MS analysis. The conditions noted are these: recombinant enzyme. The procedure, abridged:
as §1

Chain of CYP3A5 (P20815 whole entry): as the sequence (P20815 whole entry) above
T1 sequence (P08684 whole entry): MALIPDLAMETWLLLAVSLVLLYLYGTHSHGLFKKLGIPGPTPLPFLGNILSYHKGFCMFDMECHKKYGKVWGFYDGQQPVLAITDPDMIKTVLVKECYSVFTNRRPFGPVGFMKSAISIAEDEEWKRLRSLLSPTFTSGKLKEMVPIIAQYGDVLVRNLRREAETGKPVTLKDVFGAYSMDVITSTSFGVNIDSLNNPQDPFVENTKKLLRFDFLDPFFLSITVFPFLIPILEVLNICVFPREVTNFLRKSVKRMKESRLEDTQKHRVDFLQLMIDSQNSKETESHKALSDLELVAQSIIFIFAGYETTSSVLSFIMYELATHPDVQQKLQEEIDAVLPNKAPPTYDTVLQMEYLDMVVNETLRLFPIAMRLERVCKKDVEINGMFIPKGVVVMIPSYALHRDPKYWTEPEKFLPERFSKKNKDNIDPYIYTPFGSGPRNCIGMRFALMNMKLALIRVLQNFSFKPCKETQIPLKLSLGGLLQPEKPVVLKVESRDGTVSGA
Chain of CYP3A4 (P08684 whole entry): as above

Turning to `C[C@]12C=CC(=O)C=C1CC[C@@H]1[C@@H]2[C@@H](O)C[C@@]2(C)[C@H]1C[C@@H](O)[C@]2(O)C(=O)CO`, the Drug metabolism entry on Cytochrome P450 3A7, on Cytochrome P450 3A4 [1] and on Cytochrome P450 3A5 was “metabolite_detected” throughout.
Turning to `CCCC1O[C@@H]2C[C@H]3[C@@H]4C=CC5=CC(=O)C=C[C@]5(C)[C@H]4[C@@H](O)C[C@]3(C)[C@]2(C(=O)CO)O1` (stereo not given in full), the Drug metabolism entry at Cytochrome P450 3A7, on Cytochrome P450 3A4 [1] and on Cytochrome P450 3A5 was “metabolite_detected” in each case.
As to `CC1(C)O[C@@H]2C[C@H]3[C@@H]4C[C@@H](O)C5=CC(=O)C=C[C@]5(C)[C@@]4(F)[C@@H](O)C[C@]3(C)[C@]2(C(=O)C(=O)O)O1`, the Retention_time at Cytochrome P450 3A4 [2] was found to be 16.4 min. Moreover, the Drug metabolism entry on Cytochrome P450 3A4 [3] is “metabolite_detected”.
Regarding `CC1(C)O[C@@H]2C[C@H]3[C@@H]4CCC5=CC(=O)C=C[C@]5(C)[C@@]4(F)[C@@H](O)C[C@]3(C)[C@]2(C(=O)C(=O)O)O1`, the Retention_time at Cytochrome P450 3A4 [4] is given as 23.7 min. The Drug metabolism result on Cytochrome P450 3A4 [3] is “metabolite_detected”.
Regarding `CC1(C)O[C@@H]2C[C@H]3[C@@H]4CCC5=CC(=O)C=C[C@]5(C)[C@@]4(F)[C@@H](O)C[C@]3(C)[C@]2(C(=O)O)O1`, on Cytochrome P450 3A4 [5], the Retention_time came out at 18.9 min. For the same compound, the Drug metabolism entry on Cytochrome P450 3A4 [3] is recorded as “metabolite_detected”.
With `CC1(C)O[C@@H]2C[C@H]3[C@@H]4C[C@H](F)C5=CC(=O)C=C[C@]5(C)[C@H]4[C@@H](O)C[C@]3(C)[C@]2(C(=O)C(=O)O)O1`, on Cytochrome P450 3A4 [6], the Retention_time worked out at 23.1 min. The Drug metabolism result on Cytochrome P450 3A4 [7] is reported as “metabolite_detected”.
As for `CC1(C)O[C@@H]2C[C@H]3[C@@H]4C=C(F)C5=CC(=O)C=C[C@]5(C)[C@H]4[C@@H](O)C[C@]3(C)[C@]2(C(=O)CO)O1`, the Drug metabolism result on Cytochrome P450 3A4 [7] is recorded as “metabolite_detected”. Besides, the Retention_time at Cytochrome P450 3A4 [8] stood at 20.6 min.
Consider `CC1(C)O[C@@H]2C[C@H]3[C@@H]4CC(=O)C5=CC(=O)C=C[C@]5(C)[C@H]4[C@@H](O)C[C@]3(C)[C@]2(C(=O)CO)O1`, for which, on Cytochrome P450 3A4 [7], the Drug metabolism entry is reported as “metabolite_detected”.
In the case of `CCC(=O)O[C@]1(C(=O)SCF)[C@H](C)C[C@H]2[C@@H]3C[C@H](F)C4=CC(=O)C=C[C@]4(C)[C@@]3(F)[C@@H](O)C[C@@]21C` [FLUTICASONE PROPIONATE], the half-life – broadly, how long it takes for the measured level to halve – at 1 µM came out at 58 min on CYP3A7, 0.86 min on CYP3A4 and 16 min on CYP3A5.
`CC1(C)O[C@@H]2C[C@H]3[C@@H]4C[C@@H](O)C5=CC(=O)C=C[C@]5(C)[C@@]4(F)[C@@H](O)C[C@]3(C)[C@]2(C(=O)CO)O1`: at Cytochrome P450 3A4 [3], the Drug metabolism result is listed as “metabolite_detected”. For the same compound, on Cytochrome P450 3A4 [9], the Retention_time was 14.9 min.
As to `CC1(C)O[C@@H]2C[C@H]3[C@@H]4C=CC5=CC(=O)C=C[C@]5(C)[C@@]4(F)[C@@H](O)C[C@]3(C)[C@]2(C(=O)CO)O1`, at Cytochrome P450 3A4 [10], the Retention_time came to 19.1 min. Further, the Drug metabolism result on Cytochrome P450 3A4 [3] is listed as “metabolite_detected”.
Consider `CC1(C)O[C@@H]2C[C@H]3[C@@H]4C[C@H](F)C5=CC(=O)C=C[C@]5(C)[C@H]4[C@@H](O)C[C@]3(C)[C@]2(C(=O)CO)O1` [FLUNISOLIDE], for which the half-life at 1 µM at CYP3A4 came to 16 min. For the same compound, on Cytochrome P450 3A4 [11], the Retention_time was determined as 15.8 min.
Consider `CCCC1O[C@@H]2C[C@H]3[C@@H]4CCC5=CC(=O)C=C[C@]5(C)[C@H]4[C@@H](O)C[C@]3(C)[C@]2(C(=O)CO)O1` (stereo not given in full) [BUDESONIDE], for which the half-life at 1 µM on CYP3A7 was 71 min; on CYP3A4 it was 11 min; at CYP3A5 it was 40 min. The Drug metabolism entry at Cytochrome P450 3A4 [12] was “metabolite_detected”; at Cytochrome P450 3A4 [13], “metabolite_detected”; at Cytochrome P450 3A4 [14] it was “metabolite_detected”; on Cytochrome P450 3A4 [15] it was “metabolite_detected”; at Cytochrome P450 3A4 [16] it was “metabolite_not_detected”.
Consider `CC1(C)O[C@@H]2C[C@H]3[C@@H]4CCC5=CC(=O)C=C[C@]5(C)[C@@]4(F)[C@@H](O)C[C@]3(C)[C@]2(C(=O)CO)O1` [TRIAMCINOLONE ACETONIDE], for which the half-life at 1 µM was found to be 213 min on CYP3A7, 12 min at CYP3A4 and 130 min on CYP3A5.
In the case of `CCC(=O)O[C@]1(C(=O)O)[C@H](C)C[C@H]2[C@@H]3C[C@H](F)C4=CC(=O)C=C[C@]4(C)[C@@]3(F)[C@@H](O)C[C@@]21C`, at Cytochrome P450 3A4 [17], the Retention_time is given as 19.7 min. In addition, at Cytochrome P450 3A4 [18], the Drug metabolism result is “metabolite_detected”.
As for `CCC(O)C1O[C@@H]2C[C@H]3[C@@H]4CCC5=CC(=O)C=C[C@]5(C)[C@H]4[C@@H](O)C[C@]3(C)[C@]2(C(=O)CO)O1` (stereo not given in full), the Drug metabolism entry at Cytochrome P450 3A7, at Cytochrome P450 3A4 [1] and on Cytochrome P450 3A5 was “metabolite_detected” each time.
On to `CCCC1O[C@@H]2C[C@H]3[C@@H]4C[C@@H](O)C5=CC(=O)C=C[C@]5(C)[C@H]4[C@@H](O)C[C@]3(C)[C@]2(C(=O)CO)O1` (stereo not given in full), for which the Drug metabolism result at Cytochrome P450 3A7, at Cytochrome P450 3A4 [1] and at Cytochrome P450 3A5 was “metabolite_detected” throughout.

(Values after ChEMBL document CHEMBL3525921, “Metabolic pathways of inhaled glucocorticoids by the CYP3A enzymes” (Drug Metab Dispos, 2013).)
